Experimental data pooled from the literature.
Lines come from different studies, so protocols differ.
Target: Receptor-interacting serine/threonine-protein kinase 2 (RIPK2, Homo sapiens, UniProt O43353)

CCS(=O)(=O)c1cc2cc(C[C@@](O)(CC(C)(C)c3ccc(F)cc3C(N)=O)C(F)(F)F)[nH]c2cn1 — remaining binding (cell-free assay; competition with immobilised ligand; 1 µM): 100%
CC(C)(C)c1nc2c(s1)c1nc(N)ncc1c1ccc(NS(=O)(=O)c3c(F)cccc3F)c(F)c12 — remaining activity (enzyme activity; inhibitor; radiometric; 1 µM): 70%
FC(F)(F)Oc1cccc(-c2cnc3ccc(-c4ccncc4)nn23)c1 — activity vs control (enzyme activity; inhibitor; radiometric; 1 µM): 32%
C[C@H](NC(=O)c1cnc2n1[C@](C)(Cc1ccc(C#N)cc1)C(=O)N2c1cc(Cl)c(F)c(Cl)c1)C(=O)NC1(c2ccccn2)CC1 — remaining binding (cell-free assay; competition with immobilised ligand; 1 µM): 68%
COc1cc(Nc2cnc(C#N)c(O[C@H](C)CN(C)C)n2)ncc1-c1cnn(C)c1 — remaining activity (enzyme activity; inhibitor; radiometric; 1 µM): 97%
CC(C)(O)[C@H]1CC[C@H](Nc2ccc3ncc(-c4cccc(C(F)(F)F)c4)n3n2)CC1 — remaining activity (enzyme activity; inhibitor; 1 µM): 28.1%
O=C(Nc1cnn(-c2csc(C(=O)NC3COC3)c2)c1)Nc1ccccc1Cl — remaining activity (enzyme activity; inhibitor; 5 µM): 120%
Cc1ccc(Nc2nccc(N(C)c3ccc4c(C)n(C)nc4c3)n2)cc1S(N)(=O)=O — remaining activity (enzyme activity; inhibitor; 0.5 µM): 68.2%
CNCc1ccccc1-c1csc([C@@H](C)Nc2nc(C)nc3cc(OC)c(OC)cc23)c1 — remaining binding (cell-free assay; competition with immobilised ligand; 1 µM): 100%
Oc1cccc(-c2nc(N3CCOCC3)c3oc4ncccc4c3n2)c1 — remaining activity (enzyme activity; inhibitor; 10 µM): 72%
CCc1ccccc1C(=O)Nc1n[nH]c2c(C)c(F)c(C3C(C#N)=C(C)N(C)C(C)=C3C#N)cc12 — remaining binding (cell-free assay; competition with immobilised ligand; 1 µM): 100%
O=C(Nc1cnn(-c2csc(C(=O)NC3COC3)c2)c1)Nc1c(F)cccc1Cl — remaining activity (enzyme activity; inhibitor; 5 µM): 80.2%
CNC(=O)c1cc(Oc2ccc(NC(=O)Nc3ccc(Cl)c(C(F)(F)F)c3)cc2)ccn1 — remaining signal (cell-free assay; 0.5 µM): 86.2%
NS(=O)(=O)c1cc(NC(=O)C2(c3ccccc3Cl)CC2)ccc1Oc1cccc(Cl)c1 — remaining binding (cell-free assay; competition with immobilised ligand; 1 µM): 93%
COc1cc2ncnc(Nc3ccc(Oc4ccccc4)cc3)c2cc1OC — remaining signal (cell-free assay; 0.5 µM): 55.5%
Cc1cc(NC(=O)c2cccc3cc(-c4cccc5[nH]nc(N)c45)ccc23)ccc1F — activity vs control (enzyme activity; inhibitor; 0.1 µM): 110%
CCN(CC)c1ccc(C2=NNC(=O)CC2C)cc1[N+](=O)[O-] (stereo not shown) — remaining activity (enzyme activity; inhibitor; 10 µM): 91%
Cc1cnc(NC2CCOCC2)nc1-n1cnc(C(=O)NC(CN)c2cc(F)cc(Cl)c2)c1 (stereo not shown) — remaining activity (enzyme activity; inhibitor; radiometric; 1 µM): 90%
O=C1Nc2ccc(Cl)cc2C1=Cc1cc(Cl)c(O)c(Cl)c1 — remaining signal (cell-free assay; 0.5 µM): 50.2%
Cc1ccc(C(=O)Nc2ccc(CN3CCN(C)CC3)c(C(F)(F)F)c2)cc1C#Cc1cnc2cccnn12 — remaining activity (enzyme activity; inhibitor; 23.5 nM): 43%
Cc1nccc(COC(=O)N2C[C@@H]3[C@@H](CNC(=O)c4ccc5[nH]nnc5c4)[C@@H]3C2)n1 — remaining binding (cell-free assay; competition with immobilised ligand; 1 µM): 100%
Cn1c(=O)n(-c2ccc(C(C)(C)C#N)cc2)c2c3cc(-c4cnc5ccccc5c4)ccc3ncc21 — remaining activity (enzyme activity; inhibitor; 10 µM): 28%
CC(=O)c1c(NS(C)(=O)=O)c2cc(-c3ccc(Cl)cc3)c(-c3ccc(Cl)cc3Cl)nc2n(C)c1=O — remaining binding (cell-free assay; competition with immobilised ligand; 1 µM): 96%
CCN(CC)CCNC(=O)c1c(C)[nH]c(/C=C2\C(=O)Nc3ccc(F)cc32)c1C — inhibition (enzyme activity; inhibitor; 0.3 µM): -10%
CNCc1ccc(-c2cc(-c3nc(-c4ccc(S(=O)(=O)C(C)C)cc4)cnc3N)on2)cc1 — inhibition (enzyme activity; inhibitor; 2 µM): 26%
Cn1cnc(Br)c1C1=CN(c2ncnc3[nH]cnc23)CCS1 — inhibition (enzyme activity; inhibitor; radiometric; 50 nM): 16.6%
COc1ccc2c(c1)O[C@H](c1ccc(OC)c(OC)c1)C[C@@H]2NC(=O)C1(c2ccc3c(c2)OC(F)(F)O3)CC1 — remaining binding (cell-free assay; competition with immobilised ligand; 1 µM): 100%
CNC(=O)c1cc2c(Oc3ccc(NC(=O)C4(C(=O)Nc5ccc(F)cc5)CC4)cc3)ccnc2cc1OC — inhibition (enzyme activity; inhibitor; radiometric; 1 µM): 74%
